Measured values as given in PMC3240737 (Journal of medicinal chemistry, 2011).
Residues, ends and D or L forms follow the SMILES beside them.

Experiments:
WT Aβ42 = WT Aβ42 (Homo sapiens, UniProt P05067); experiment: Intrinsic Y fluorescence; format: binding; conditions: peptide 50 μM, pH 7.4, 22°C
In short: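 HFIP-treated peptide films were dissolved in 60 mM NaOH (10% of final volume) and diluted in 10 mM sodium phosphate, pH 7.4, to nominal Aβ42 5 μM ± test peptide 50 μM. Samples were spun at 5,000 g for 1 min, with concentrations verified by amino acid analysis. Ex 280 nm, em 290–400 nm, 22°C, ≥10 scans immediately. Buffer-subtracted, area integrated per micromole, normalized to Aβ42 alone; 4 experiments.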

[1] = tested on: α-synuclein-induced toxicity in differentiated PC-12 cells; experiment: Inhibition of α-synuclein-induced toxicity, MTT assay; format: cell-based, rat; conditions: α-synuclein 15 μM, increasing Aβ(39–42) concentrations, 24 h, n ≥ 15
In short: (§1)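 PC-12 cells differentiated with nerve growth factor (100 ng/mL, 48 h), then exposed for 24 h to the toxin with or without a range of test compound concentrations. Viability by MTT, scaled between medium and 1 μM staurosporine full kill (100% reduction). Controls were NaOH-matched vehicle and medium alone. Mean ± SEM of ≥3 independent experiments, 5 replicates per point.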

[Y20]Aβ42 = [Y20]Aβ42 (Homo sapiens, UniProt P05067, F691Y/Y681F); experiment: Intrinsic Y fluorescence; format: binding; conditions: [Y20]Aβ42 5 μM, peptide 50 μM, pH 7.4, 22°C
[2] = tested on: Aβ42-induced toxicity in differentiated PC-12 cells; experiment: Inhibition of Aβ42-induced neurotoxicity, MTT assay; format: cell-based, rat; conditions: for Inhibition of Aβ42-induced neurotoxicity, single-dose screen: Aβ42 10 μM with 10-fold excess of derivative, 24 h, MTT, n ≥ 18
[Y42]Aβ42 = [Y42]Aβ42 (Homo sapiens, UniProt P05067, A713Y/Y681F); experiment: Intrinsic Y fluorescence; format: binding; conditions: [Y42]Aβ42 5 μM, peptide 50 μM, pH 7.4, 22°C
[Y30]Aβ42 = [Y30]Aβ42 (Homo sapiens, UniProt P05067, A701Y/Y681F); experiment: Intrinsic Y fluorescence; format: binding; conditions: [Y30]Aβ42 5 μM, peptide 50 μM, pH 7.4, 22°C
[3] = tested on: alamethicin-induced toxicity in differentiated PC-12 cells; experiment: Inhibition of alamethicin-induced toxicity, MTT assay; format: cell-based, rat; conditions: alamethicin 4 μM, increasing Aβ(39–42) concentrations, 24 h, n ≥ 15
In short: as §1

[4] = tested on: mouse primary hippocampal neurons; conditions: cited from earlier work
[Y1]Aβ42 = [Y1]Aβ42 (Homo sapiens, UniProt P05067, D672Y/Y681F); experiment: Intrinsic Y fluorescence; format: binding; conditions: [Y1]Aβ42 5 μM, peptide 50 μM

CC[C@H](C)[C@H](NC(=O)[C@@H](NC(=O)[C@@H](N)C(C)C)C(C)C)C(=O)N[C@@H](C)C(=O)O [Aβ(39–42)]
Change of WT Aβ42 fluorescence upon addition of peptide (WT Aβ42; WT Aβ42 5 μM): did not change significantly
Protection from α-synuclein-induced toxicity [1]: only weak protection
Change of [Y20]Aβ42 fluorescence upon addition of peptide ([Y20]Aβ42): did not change significantly
Dose dependence of inhibition of Aβ42-induced toxicity ([2]; Aβ42 10 μM, MTT and LDH): dose-dependent inhibition
Change of [Y42]Aβ42 fluorescence upon addition of peptide ([Y42]Aβ42): did not change significantly
Change of [Y30]Aβ42 fluorescence upon addition of peptide ([Y30]Aβ42): did not change significantly
Protection from alamethicin-induced toxicity [3]: only weak protection
Rescue from Aβ42-induced inhibition of miniature excitatory postsynaptic current frequency [4]: significantly rescued

CC[C@H](C)[C@H](NC(=O)[C@@H](NC(=O)[C@@H](N)C(C)C)C(C)C)C(=O)N[C@@H](C)C(N)=O [VVIA-NH2] (H-VVIA-NH2)
Inhibition of Aβ42-induced neurotoxicity, single-dose screen [2]: as active as Aβ(39–42)
Fold lower [Y1]Aβ42 fluorescence increase than with unmodified Aβ(39–42) ([Y1]Aβ42): 1.8 times
Decrease of [Y30]Aβ42 fluorescence upon addition of peptide ([Y30]Aβ42; mean ± SEM of 4 experiments): 24 ± 3%

Ac-AIVV
Inhibition of Aβ42-induced neurotoxicity, single-dose screen [2]: no inhibitory activity
[Y1]Aβ42 fluorescence increase compared with Aβ(39–42) ([Y1]Aβ42; Fig. S3): significantly lower

Ac-VVIA
Decrease of Aβ42 fluorescence upon addition of peptide (WT Aβ42; Aβ42 5 μM, mean ± SEM of 4 experiments): 19 ± 3%
Inhibition of Aβ42-induced neurotoxicity, single-dose screen [2]: no inhibitory activity

VVAA
Inhibition of Aβ42-induced neurotoxicity, single-dose screen [2]: lost inhibitory activity
